# According to ChEMBL document CHEMBL1137992, “Long hydrocarbon chain keto diols and diacids that favorably alter lipid disorders in vivo” (J Med Chem, 2004):
# Experiments:
# Assay type in all cases: functional
# Rattus norvegicus [1] = experiment: Amount of insulin in obese Zucker rats after 2 weeks of treatment at a dose of 10 mg/kg/day
# In short: (§1)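 Female obese Zucker rats [Crl:(Zuc)-faBR], 400–500 g, given daily oral gavage in 20% EtOH/80% PEG-200 for up to 14 days. After a 6-h fast, serum was collected pretreatment and at day 7 (orbital bleed) and day 14 (cardiac puncture) and stored at -80 °C. Insulin was measured by ELISA. Values are mean ± SEM.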
# Rattus norvegicus [2] = experiment: Amount of glucose in obese Zucker rats after 2 weeks of treatment at a dose of 100 mg/kg/day
# In short: (§2)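 Female Zucker fatty rats [Crl:(Zuc)-faBR], 10–12 weeks old (400–500 g), gavaged daily with vehicle (20% EtOH/80% PEG-200, 0.25% of body weight) or compound. After a 6-h fast, blood glucose was read by glucometer from tail-prick blood of unanesthetized rats before dosing and after 1 and 2 weeks. Values are mean ± SEM.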
# Rattus norvegicus [3] = experiment: Amount of non-HDL-cholesterol in obese Zucker rats at pre-treatment at a dose of 0 mg/kg/day
# In short: (§3)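 Female obese Zucker fatty rats [Crl:(Zuc)-faBR], 10–12 weeks old (400–500 g), on chow. Compound in 20% EtOH/80% PEG-200 (v/v) given by daily oral gavage. After a 6-h fast, serum was taken before dosing and at 7 days (orbital plexus), and at 14 days (cardiac puncture). Lipoprotein cholesterol came from Superose 6HR gel-filtration profiles × serum total cholesterol. Mean ± SEM.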
# Rattus norvegicus [4] = experiment: Amount of non-HDL-cholesterol in obese Zucker rats at pre-treatment at a dose of 3 mg/kg/day; in short: as §3
# Rattus norvegicus [5] = experiment: Amount of glucose in obese Zucker rats at pre-treatment at a dose of 10 mg/kg/day; in short: as §2
# Rattus norvegicus [6] = experiment: Amount of insulin in obese Zucker rats at pre-treatment at a dose of 100 mg/kg/day; in short: as §1
# Rattus norvegicus [7] = experiment: Amount of HDL-cholesterol in obese Zucker rats after 2 weeks of treatment at a dose of 10 mg/kg/day
# In short: (§4)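 Female Zucker fatty rats [Crl:(Zuc)-faBR], 10–12 weeks old (400–500 g), dosed once daily by oral gavage in 20% EtOH/80% PEG-200 (dose volume 0.25% of body weight). Rats were fasted 6 h and bled before dosing and at day 7 (orbital plexus), and at day 14 (cardiac puncture). Serum cholesterol fractions came from Superose 6 gel-filtration lipoprotein profiles (% peak area × serum total cholesterol). Values are mean ± SEM.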
# Rattus norvegicus [8] = experiment: Amount of nonesterified fatty acids in obese Zucker rats at pre-treatment at a dose of 10 mg/kg/day
# In short: (§5)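 Female Zucker fatty rats [Crl:(Zuc)-faBR], 10–12 weeks old (400–500 g), dosed once daily by oral gavage in 20% EtOH/80% PEG-200 for up to 14 days. After a 6-h fast, serum was taken pre-dose, at day 7 (orbital venous plexus, O2/CO2 anaesthesia) and at day 14 (cardiac puncture), stored at −80 °C, and assayed on a Hitachi 912 automatic analyzer. Mean ± SEM.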
# Rattus norvegicus [9] = experiment: Amount of non-HDL-cholesterol in obese Zucker rats after 1 week of treatment at a dose of 3 mg/kg/day; in short: as §4
# Rattus norvegicus [10] = experiment: Amount of HDL-cholesterol in obese Zucker rats after 2 weeks of treatment at a dose of 3 mg/kg/day; in short: as §4
# Rattus norvegicus [11] = experiment: Amount of non-HDL-cholesterol in obese Zucker rats after 2 weeks of treatment at a dose of 30 mg/kg/day; in short: as §3
# Rattus norvegicus [12] = experiment: Percent decrease in triglycerides in obese Zucker rats after 1 week of treatment at a dose of 30 mg/kg/day; parameters: scale not given: the % may be the effect or the level left
# In short: (§6)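 Female Zucker fatty rats [Crl:(Zuc)-faBR], 10–12 weeks, 400–500 g, acclimated 7 days on chow. Compound or vehicle (20% EtOH/80% PEG-200) given by daily oral gavage for 2 weeks, 0–100 mg/kg/day. After a 6 h fast, blood was taken before dosing, at 1 wk and at 2 wk. Serum lipids, NEFA and insulin (ELISA) were measured; glucose by glucometer. HDL/non-HDL-C came from Superose 6 gel-filtration profiles. Values are % change from pretreatment, mean ± SEM.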
# Rattus norvegicus [13] = experiment: Percent increase in HDL-cholesterol in obese Zucker rats after 2 weeks of treatment at a dose of 30 mg/kg/day; in short: as §6
# Rattus norvegicus [14] = experiment: Percentage change of HDL cholesterol levels in obese female Zucker rats after 1 week of pre-treatment at a dose of 100 mg/kg/day
# In short: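 Obese female Zucker fatty rats were gavaged once daily with 30 or 100 mg/kg/day in 20% EtOH/80% PEG-200 for 2 weeks. Sera were collected after a 6 h fast, before dosing, at 1 week (orbital plexus) and at 2 weeks (cardiac puncture). HDL-C was total cholesterol multiplied by HDL area fraction from gel-filtration lipoprotein profiles. Reported as % change from pretreatment ± SEM.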
# Rattus norvegicus [15] = experiment: Percentage change of non-HDL cholesterol levels in obese female Zucker rats after 1 week of pre-treatment at a dose of 100 mg/kg/day
# In short: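 Female Zucker fatty rats [Crl:(Zuc)-faBR], 10–12 weeks old (400–500 g), acclimated 7 days and fed rodent chow. Dosed once daily by oral gavage in 20% EtOH/80% PEG-200 (v/v), at 0.25% of body weight, for 2 weeks. Blood taken after a 6-h fast: orbital plexus before dosing and at day 7, cardiac puncture at day 14. Serum lipoprotein cholesterol measured by Superose 6 gel filtration with on-line cholesterol detection. Values are % change from pretreatment, mean ± SEM.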
# Rattus norvegicus [16] = experiment: Amount of nonesterified fatty acids in obese Zucker rats after 2 weeks of treatment at a dose of 10 mg/kg/day; in short: as §5
# Rattus norvegicus [17] = experiment: Amount of HDL-cholesterol in obese Zucker rats at pre-treatment at a dose of 10 mg/kg/day; in short: as §4
# Rattus norvegicus [18] = experiment: Amount of insulin in obese Zucker rats after 1 week of treatment at a dose of 0 mg/kg/day; in short: as §1
# Rattus norvegicus [19] = experiment: Amount of insulin in obese Zucker rats after 1 week of treatment at a dose of 3 mg/kg/day; in short: as §1
# Rattus norvegicus [20] = experiment: Amount of HDL-cholesterol in obese Zucker rats at pre-treatment at a dose of 100 mg/kg/day; in short: as §4
# Rattus norvegicus [21] = experiment: Amount of triglycerides in obese Zucker rats at pre-treatment at a dose of 10 mg/kg/day; in short: as §5
# Rattus norvegicus [22] = experiment: Amount of glucose in obese Zucker rats after 2 weeks of treatment at a dose of 3 mg/kg/day; in short: as §2
# Rattus norvegicus [23] = experiment: Amount of insulin in obese Zucker rats after 1 week of treatment at a dose of 10 mg/kg/day; in short: as §1
# Rattus norvegicus [24] = experiment: Amount of insulin in obese Zucker rats after 1 week of treatment at a dose of 30 mg/kg/day; in short: as §1
# Rattus norvegicus [25] = experiment: Amount of insulin in obese Zucker rats after 2 weeks of treatment at a dose of 0 mg/kg/day; in short: as §1
# Rattus norvegicus [26] = experiment: Amount of glucose in obese Zucker rats at pre-treatment at a dose of 0 mg/kg/day; in short: as §2
# Rattus norvegicus [27] = experiment: Amount of glucose in obese Zucker rats at pre-treatment at a dose of 100 mg/kg/day; in short: as §2
# Rattus norvegicus [28] = experiment: Amount of insulin in obese Zucker rats after 2 weeks of treatment at a dose of 3 mg/kg/day; in short: as §1
SMILES,Activity (Rattus norvegicus [1]) [ng/mL],Activity (Rattus norvegicus [2]) [mg/dL],Activity (Rattus norvegicus [3]) [mg/dL],Activity (Rattus norvegicus [4]) [mg/dL],Activity (Rattus norvegicus [5]) [mg/dL],Activity (Rattus norvegicus [6]) [ng/mL],Activity (Rattus norvegicus [7]) [mg/dL],Activity (Rattus norvegicus [8]) [mg/dL],Activity (Rattus norvegicus [9]) [mg/dL],Activity (Rattus norvegicus [10]) [mg/dL],Activity (Rattus norvegicus [11]) [mg/dL],Activity (Rattus norvegicus [12]) [%],Activity (Rattus norvegicus [13]) [%],Change (Rattus norvegicus [14]) [%],Change (Rattus norvegicus [15]) [%],Activity (Rattus norvegicus [16]) [mg/dL],Activity (Rattus norvegicus [17]) [mg/dL],Activity (Rattus norvegicus [18]) [ng/mL],Activity (Rattus norvegicus [19]) [ng/mL],Activity (Rattus norvegicus [20]) [mg/dL],other results
CC(C)(CCCCCC(=O)CCCCCC(C)(C)C(=O)O)C(=O)O,9.1,105,20,22,120,11.9,138,1.2,23,77,30,-78,235,72,-98,0.95,86,10.1,10,66,Activity (Rattus norvegicus [21]): 863 mg/dL; Activity (Rattus norvegicus [22]): 124 mg/dL; Activity (Rattus norvegicus [23]): 10.5 ng/mL; Activity (Rattus norvegicus [24]): 6.4 ng/mL; Activity (Rattus norvegicus [25]): 8.1 ng/mL; Activity (Rattus norvegicus [26]): 129 mg/dL; Activity (Rattus norvegicus [27]): 117 mg/dL; Activity (Rattus norvegicus [28]): 7.3 ng/mL
CC(C)(CCCCC(=O)CCCCC(C)(C)C(=O)O)C(=O)O,8.9,122,40,32,113,8.1,39,1.6,24,33,43,-33,47,54,-62,1.5,37,8.4,10.7,38,Activity (Rattus norvegicus [21]): 1143 mg/dL; Activity (Rattus norvegicus [22]): 103 mg/dL; Activity (Rattus norvegicus [23]): 7.7 ng/mL; Activity (Rattus norvegicus [24]): 9.2 ng/mL; Activity (Rattus norvegicus [25]): 0.058 ng/mL; Activity (Rattus norvegicus [26]): 134 mg/dL; Activity (Rattus norvegicus [27]): 110 mg/dL; Activity (Rattus norvegicus [28]): 8.6 ng/mL
CC(C)(CO)CCCCC(=O)CCCCC(C)(C)CO,7.8,118,25,24,112,9.6,53,1.2,25,39,38,-27,42,111,-23,1,46,8.7,7.5,45,Activity (Rattus norvegicus [21]): 777 mg/dL; Activity (Rattus norvegicus [22]): 103 mg/dL; Activity (Rattus norvegicus [23]): 7.5 ng/mL; Activity (Rattus norvegicus [24]): 9.1 ng/mL; Activity (Rattus norvegicus [25]): 7.7 ng/mL; Activity (Rattus norvegicus [26]): 125 mg/dL; Activity (Rattus norvegicus [27]): 114 mg/dL; Activity (Rattus norvegicus [28]): 7.8 ng/mL
